Reference: ChEMBL document CHEMBL4007489, “First Bispecific Inhibitors of the Epidermal Growth Factor Receptor Kinase and the NF-κB Activity As Novel Anticancer Agents” (J Med Chem, 2017)
The source made the active and inactive calls. The calls are words filed in the database; no cut-off is given here.

Key:
A549 = assay: cells; type: functional; conditions: Homo sapiens, A549, 48 h
[1] = molecular target: Transcription factor p65 (Homo sapiens) (UniProt Q04206); assay: Inhibition of IL-1beta-stimulated nuclear translocation of GFP-tagged NF-kappaB-p65 (unknown origin) expressed in CHO cells at 15 uM preincubated with IL-1beta for 30 mins followed by compound addition in presence of Pluronic F127 by fluorescence assay; type: cell-based
Transcription factor p65 (Homo sapiens), sequence (Q04206 whole entry): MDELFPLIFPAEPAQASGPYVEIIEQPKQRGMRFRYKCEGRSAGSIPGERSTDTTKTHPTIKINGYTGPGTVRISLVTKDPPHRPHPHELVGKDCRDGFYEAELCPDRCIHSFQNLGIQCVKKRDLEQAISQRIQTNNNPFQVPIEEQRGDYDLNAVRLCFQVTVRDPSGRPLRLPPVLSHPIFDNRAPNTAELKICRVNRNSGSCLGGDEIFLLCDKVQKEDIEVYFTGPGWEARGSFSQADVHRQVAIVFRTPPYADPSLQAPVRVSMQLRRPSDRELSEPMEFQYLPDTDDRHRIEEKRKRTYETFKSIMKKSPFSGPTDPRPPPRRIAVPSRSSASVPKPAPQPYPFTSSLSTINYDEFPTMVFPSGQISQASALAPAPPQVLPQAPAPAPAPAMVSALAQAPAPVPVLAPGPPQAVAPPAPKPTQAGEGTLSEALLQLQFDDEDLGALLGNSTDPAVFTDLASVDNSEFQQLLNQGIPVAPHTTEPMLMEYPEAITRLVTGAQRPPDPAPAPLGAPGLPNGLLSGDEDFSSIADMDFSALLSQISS

Homo sapiens [2] = species: Homo sapiens; conditions: at 10 µM
[3] = molecular target: Transcription factor p65 (Homo sapiens) (UniProt Q04206); assay: Inhibition of NF-kappaB-p65 binding to NF-kappaB response element oligonucleotide in nuclear extracts of 12 hrs compound pre-treated human MDA-MB-231 cells at 2.5 to 15 uM by ELISA
Outline: (§1)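 MDA-MB-231 cells treated with compound or DMSO for 12 h; in some runs TNFα (20 ng/mL final) added for a further 20 min at 37 °C. Nuclear extracts prepared on ice and protein measured by Bradford. 5 μg of extract incubated on plate-immobilized NF-κB response element oligonucleotide. Bound complexes detected with anti-p65 primary and HRP secondary antibody, read at 450 nm. Specificity checked by competition with free oligonucleotide; triplicates.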

[4] = molecular target: Transcription factor p65 (Homo sapiens) (UniProt Q04206); assay: Inhibition of TNFalpha-stimulated DNA binding activity of NF-kappaB-p65 in nuclear extracts of human MDA-MB-231 cells at 2.5 to 15 uM incubated for 12 hrs followed by TNFalpha stimulation measured after 20 mins by ELISA
Outline: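 MDA-MB-231 cells exposed to compound or DMSO for 12 h, then TNFα (20 ng/mL final) for 20 min at 37 °C. Cells washed with ice-cold PBS, nuclear extracts prepared, protein measured by Bradford. 5 μg nuclear protein incubated on immobilized NF-κB response-element oligonucleotide, bound p65 detected by primary antibody and HRP secondary, absorbance 450 nm. Binding specificity checked with competing free oligonucleotide. Triplicates.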

[5] = molecular target: Serine/threonine-protein kinase pim-1 (Homo sapiens, UniProt P11309); assay: Inhibition of human recombinant full length His-tagged PIM-1 expressed in baculovirus expression system
[6] = molecular target: Receptor tyrosine-protein kinase erbB-4 (Homo sapiens) (UniProt Q15303); assay: Inhibition of N-terminal GST-tagged human recombinant ERBB4 expressed in baculovirus expression system at 5 uM
[7] = molecular target: T1, Proteasome Macropain subunit MB1 (Homo sapiens) (UniProt P28074); assay: Inhibition of chymotrypsin like activity of 26S proteasome derived from human MDA-MB-231 cells at 50 uM
T1 sequence (whole entry): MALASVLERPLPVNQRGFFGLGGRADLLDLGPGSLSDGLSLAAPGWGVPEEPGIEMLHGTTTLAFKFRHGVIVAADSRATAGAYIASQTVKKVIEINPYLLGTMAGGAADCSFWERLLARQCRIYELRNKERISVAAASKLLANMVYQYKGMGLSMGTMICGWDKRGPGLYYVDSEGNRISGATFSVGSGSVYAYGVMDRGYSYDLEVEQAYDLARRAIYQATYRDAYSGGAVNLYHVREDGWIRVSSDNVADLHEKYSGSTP
Outline: (§2)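 Total protein extract from MDA-MB-231 cells served as the source of 26S proteasome. Trypsin-like, chymotrypsin-like and caspase-like activities were each measured with a specific fluorigenic peptide substrate.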

MDA-MB-231 [8] = assay: cells; type: functional; conditions: Homo sapiens, MDA-MB-231, 48 h
in vitro [9] = conditions: human, HUVEC
Homo sapiens [10] = species: Homo sapiens; conditions: at 2.5 to 15 µM
[11] = molecular target: Transcription factor p65 (Homo sapiens) (UniProt Q04206); assay: Inhibition of IL-1beta-stimulated nuclear translocation of GFP-tagged NF-kappaB-p65 (unknown origin) expressed in CHO cells at 15 uM preincubated with IL-1beta for 30 mins followed by compound addition by fluorescence assay; type: cell-based
in vitro [12] = conditions: chinese hamster, CHO-K1 cells
[13] = molecular target: Transcription factor p65 (Homo sapiens) (UniProt Q04206); assay: Inhibition of TNFalpha-stimulated DNA binding activity of NF-kappaB-p65 in human MDA-MB-231 cells at 2.5 to 15 uM incubated for 12 hrs followed by TNFalpha stimulation measured after 20 mins by ELISA; type: cell-based
Outline: as §1

cells = type: cell-based; conditions: Homo sapiens, U-937
[14] = molecular target: T2, MAP kinase-interacting serine/threonine-protein kinase 2 (Homo sapiens, UniProt Q9HBH9); assay: Inhibition of human full length N-terminal GST-tagged MNK2 expressed in baculovirus expression system
[15] = molecular target: T3, Proteasome component C5 (Homo sapiens) (UniProt P20618); assay: Inhibition of caspase like activity of 26S proteasome derived from human MDA-MB-231 cells at 50 uM
T3 sequence (whole entry): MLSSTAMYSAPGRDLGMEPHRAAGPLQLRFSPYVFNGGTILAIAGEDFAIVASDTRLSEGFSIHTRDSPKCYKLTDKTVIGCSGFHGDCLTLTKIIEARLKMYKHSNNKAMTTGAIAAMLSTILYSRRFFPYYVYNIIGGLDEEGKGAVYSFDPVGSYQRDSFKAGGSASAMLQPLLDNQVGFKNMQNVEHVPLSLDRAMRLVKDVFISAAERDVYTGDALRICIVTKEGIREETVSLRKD
Outline: as §2

[16] = molecular target: T2, MAP kinase-interacting serine/threonine-protein kinase 2; assay: Inhibition of human full length N-terminal GST-tagged MNK2 expressed in baculovirus expression system at 5 uM
[17] = molecular target: Proteasome Macropain subunit (Homo sapiens) (UniProt P49721); assay: Inhibition of trypsin like activity of 26S proteasome derived from human MDA-MB-231 cells at 50 uM
Proteasome Macropain subunit (Homo sapiens), sequence (P49721 whole entry): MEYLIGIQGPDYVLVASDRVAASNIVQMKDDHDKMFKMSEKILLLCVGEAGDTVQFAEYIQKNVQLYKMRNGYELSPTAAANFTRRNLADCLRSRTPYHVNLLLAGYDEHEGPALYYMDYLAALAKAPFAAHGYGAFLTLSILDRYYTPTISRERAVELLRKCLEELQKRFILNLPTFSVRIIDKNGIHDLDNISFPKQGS
Outline: as §2

[18] = molecular target: Serine/threonine-protein kinase TBK1 (Homo sapiens) (UniProt Q9UHD2); assay: Inhibition of TNFalpha-stimulated TBK1 in human U937 cells assessed as residual activity at 10 uM in presence of ATP relative to control; type: cell-based
[19] = molecular target: Inhibitor of nuclear factor kappa-B kinase subunit alpha (Homo sapiens) (UniProt O15111); assay: Inhibition of TNFalpha-stimulated IKKalpha in human U937 cells assessed as residual activity at 10 uM in presence of ATP relative to control; type: cell-based
Inhibitor of nuclear factor kappa-B kinase subunit alpha (Homo sapiens), sequence (O15111 whole entry): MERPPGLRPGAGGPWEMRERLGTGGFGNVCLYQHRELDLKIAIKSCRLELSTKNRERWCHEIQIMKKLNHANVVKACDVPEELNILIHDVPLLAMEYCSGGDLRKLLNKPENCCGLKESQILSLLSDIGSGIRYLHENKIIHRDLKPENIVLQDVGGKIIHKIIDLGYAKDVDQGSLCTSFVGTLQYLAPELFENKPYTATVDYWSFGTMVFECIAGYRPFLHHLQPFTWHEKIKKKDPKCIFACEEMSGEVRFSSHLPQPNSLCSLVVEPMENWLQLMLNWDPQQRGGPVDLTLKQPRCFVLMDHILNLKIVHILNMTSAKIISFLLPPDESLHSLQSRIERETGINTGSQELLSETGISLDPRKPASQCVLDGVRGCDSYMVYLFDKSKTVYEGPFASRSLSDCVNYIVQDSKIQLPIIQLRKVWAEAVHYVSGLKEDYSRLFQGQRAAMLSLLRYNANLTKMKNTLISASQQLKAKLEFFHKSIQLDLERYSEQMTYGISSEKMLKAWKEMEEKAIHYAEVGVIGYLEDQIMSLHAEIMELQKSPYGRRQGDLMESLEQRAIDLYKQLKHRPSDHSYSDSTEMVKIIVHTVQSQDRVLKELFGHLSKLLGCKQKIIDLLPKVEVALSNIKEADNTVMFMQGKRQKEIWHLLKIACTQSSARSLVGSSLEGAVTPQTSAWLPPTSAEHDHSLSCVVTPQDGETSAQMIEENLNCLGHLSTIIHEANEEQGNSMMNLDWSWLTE

[20] = molecular target: Inhibitor of nuclear factor kappa-B kinase subunit beta (Homo sapiens) (UniProt O14920); assay: Inhibition of TNFalpha-stimulated IKKbeta in human U937 cells assessed as residual activity at 10 uM in presence of ATP relative to control; type: cell-based
Inhibitor of nuclear factor kappa-B kinase subunit beta (Homo sapiens), sequence (O14920 whole entry): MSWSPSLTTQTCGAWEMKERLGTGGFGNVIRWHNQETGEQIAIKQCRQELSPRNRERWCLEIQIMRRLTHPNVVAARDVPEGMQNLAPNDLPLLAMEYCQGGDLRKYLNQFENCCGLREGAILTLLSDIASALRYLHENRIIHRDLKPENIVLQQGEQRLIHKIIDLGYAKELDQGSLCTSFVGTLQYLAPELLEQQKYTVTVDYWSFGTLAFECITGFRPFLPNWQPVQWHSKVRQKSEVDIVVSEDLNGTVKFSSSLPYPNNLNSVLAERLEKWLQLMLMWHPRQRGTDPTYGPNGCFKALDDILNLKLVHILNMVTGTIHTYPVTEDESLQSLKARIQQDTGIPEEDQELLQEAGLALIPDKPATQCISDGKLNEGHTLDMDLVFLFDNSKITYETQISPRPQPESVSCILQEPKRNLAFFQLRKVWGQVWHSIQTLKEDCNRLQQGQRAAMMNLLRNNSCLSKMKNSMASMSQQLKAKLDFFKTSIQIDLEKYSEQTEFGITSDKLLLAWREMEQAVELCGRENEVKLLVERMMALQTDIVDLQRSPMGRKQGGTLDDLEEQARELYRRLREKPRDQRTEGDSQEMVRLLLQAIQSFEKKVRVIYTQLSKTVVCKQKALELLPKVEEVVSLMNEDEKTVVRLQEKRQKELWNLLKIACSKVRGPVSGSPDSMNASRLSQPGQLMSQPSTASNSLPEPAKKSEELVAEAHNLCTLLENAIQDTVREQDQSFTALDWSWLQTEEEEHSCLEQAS

[21] = molecular target: T4, Epidermal growth factor receptor (Homo sapiens, UniProt P00533); assay: biochemical; type: cell-based
T4 sequence (P00533 whole entry): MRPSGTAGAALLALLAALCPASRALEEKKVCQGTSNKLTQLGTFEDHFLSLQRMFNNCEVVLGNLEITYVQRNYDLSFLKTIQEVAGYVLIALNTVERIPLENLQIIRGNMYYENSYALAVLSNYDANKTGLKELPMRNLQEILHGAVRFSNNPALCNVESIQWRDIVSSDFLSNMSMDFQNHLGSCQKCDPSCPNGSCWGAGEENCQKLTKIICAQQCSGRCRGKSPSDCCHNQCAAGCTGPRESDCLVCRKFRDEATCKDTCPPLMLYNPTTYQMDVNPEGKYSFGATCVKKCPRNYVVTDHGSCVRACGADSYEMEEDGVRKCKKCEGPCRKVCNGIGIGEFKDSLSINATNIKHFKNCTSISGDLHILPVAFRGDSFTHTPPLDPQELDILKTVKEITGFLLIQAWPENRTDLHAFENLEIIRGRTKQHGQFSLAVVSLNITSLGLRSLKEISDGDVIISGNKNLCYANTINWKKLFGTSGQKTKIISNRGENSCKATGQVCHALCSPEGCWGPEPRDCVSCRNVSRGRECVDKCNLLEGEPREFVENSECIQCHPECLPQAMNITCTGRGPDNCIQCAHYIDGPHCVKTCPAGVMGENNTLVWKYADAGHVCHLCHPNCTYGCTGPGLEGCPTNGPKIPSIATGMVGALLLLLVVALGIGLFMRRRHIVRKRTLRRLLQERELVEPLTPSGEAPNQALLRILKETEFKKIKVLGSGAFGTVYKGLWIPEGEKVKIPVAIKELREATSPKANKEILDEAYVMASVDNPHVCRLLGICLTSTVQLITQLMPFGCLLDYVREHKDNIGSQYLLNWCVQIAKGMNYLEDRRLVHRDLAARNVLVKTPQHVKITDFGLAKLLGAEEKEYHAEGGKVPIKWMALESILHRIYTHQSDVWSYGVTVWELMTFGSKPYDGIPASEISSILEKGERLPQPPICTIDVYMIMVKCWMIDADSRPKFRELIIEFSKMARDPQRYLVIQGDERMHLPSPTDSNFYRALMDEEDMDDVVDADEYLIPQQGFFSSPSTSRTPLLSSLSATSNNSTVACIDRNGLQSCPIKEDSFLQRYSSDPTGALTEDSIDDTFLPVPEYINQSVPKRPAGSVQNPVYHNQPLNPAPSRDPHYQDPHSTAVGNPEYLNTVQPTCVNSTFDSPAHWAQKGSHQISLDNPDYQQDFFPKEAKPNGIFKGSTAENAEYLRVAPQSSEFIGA

[22] = molecular target: T5, Receptor-interacting serine/threonine-protein kinase 2 (Homo sapiens, UniProt O43353); assay: Inhibition of TNFalpha-stimulated RIPK2 in human U937 cells in presence of 5 uM ATP; type: cell-based
T5 sequence (O43353 whole entry): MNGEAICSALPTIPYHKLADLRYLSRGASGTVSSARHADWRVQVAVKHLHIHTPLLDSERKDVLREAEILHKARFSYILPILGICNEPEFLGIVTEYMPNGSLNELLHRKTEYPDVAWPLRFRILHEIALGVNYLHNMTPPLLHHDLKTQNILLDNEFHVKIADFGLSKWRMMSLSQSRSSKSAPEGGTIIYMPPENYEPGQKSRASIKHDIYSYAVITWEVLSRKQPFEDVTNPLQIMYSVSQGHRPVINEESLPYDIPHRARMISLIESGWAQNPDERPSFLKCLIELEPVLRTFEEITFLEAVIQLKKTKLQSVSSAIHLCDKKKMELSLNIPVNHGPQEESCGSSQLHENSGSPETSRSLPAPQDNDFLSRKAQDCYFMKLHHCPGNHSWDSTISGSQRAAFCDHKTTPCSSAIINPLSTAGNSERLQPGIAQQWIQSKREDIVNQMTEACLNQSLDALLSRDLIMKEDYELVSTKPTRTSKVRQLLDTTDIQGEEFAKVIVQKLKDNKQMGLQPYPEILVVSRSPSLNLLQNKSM

[23] = molecular target: Mitogen-activated protein kinase 14 (Homo sapiens) (UniProt Q16539); assay: Inhibition of TNFalpha-stimulated SAPK2a in human U937 cells assessed as residual activity at 10 uM in presence of ATP relative to control; type: cell-based
Mitogen-activated protein kinase 14 (Homo sapiens), sequence (Q16539 whole entry): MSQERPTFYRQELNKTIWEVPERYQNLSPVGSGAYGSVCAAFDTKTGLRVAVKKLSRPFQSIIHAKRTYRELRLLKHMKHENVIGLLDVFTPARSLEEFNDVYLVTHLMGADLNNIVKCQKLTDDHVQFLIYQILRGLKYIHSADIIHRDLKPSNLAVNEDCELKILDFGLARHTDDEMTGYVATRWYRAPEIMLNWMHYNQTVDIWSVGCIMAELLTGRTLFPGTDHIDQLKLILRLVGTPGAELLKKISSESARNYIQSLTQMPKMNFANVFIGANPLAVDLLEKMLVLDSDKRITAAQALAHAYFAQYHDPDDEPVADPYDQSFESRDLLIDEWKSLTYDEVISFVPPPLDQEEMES

[24] = molecular target: Protein kinase C zeta type (Homo sapiens) (UniProt Q05513); assay: Inhibition of TNFalpha-stimulated PKCzeta in human U937 cells assessed as residual activity at 10 uM in presence of ATP relative to control; type: cell-based
[25] = molecular target: Protein kinase C iota type (Homo sapiens) (UniProt P41743); assay: Inhibition of TNFalpha-stimulated PKCI in human U937 cells assessed as residual activity at 10 uM in presence of ATP relative to control; type: cell-based
Protein kinase C iota type (Homo sapiens), sequence (P41743 whole entry): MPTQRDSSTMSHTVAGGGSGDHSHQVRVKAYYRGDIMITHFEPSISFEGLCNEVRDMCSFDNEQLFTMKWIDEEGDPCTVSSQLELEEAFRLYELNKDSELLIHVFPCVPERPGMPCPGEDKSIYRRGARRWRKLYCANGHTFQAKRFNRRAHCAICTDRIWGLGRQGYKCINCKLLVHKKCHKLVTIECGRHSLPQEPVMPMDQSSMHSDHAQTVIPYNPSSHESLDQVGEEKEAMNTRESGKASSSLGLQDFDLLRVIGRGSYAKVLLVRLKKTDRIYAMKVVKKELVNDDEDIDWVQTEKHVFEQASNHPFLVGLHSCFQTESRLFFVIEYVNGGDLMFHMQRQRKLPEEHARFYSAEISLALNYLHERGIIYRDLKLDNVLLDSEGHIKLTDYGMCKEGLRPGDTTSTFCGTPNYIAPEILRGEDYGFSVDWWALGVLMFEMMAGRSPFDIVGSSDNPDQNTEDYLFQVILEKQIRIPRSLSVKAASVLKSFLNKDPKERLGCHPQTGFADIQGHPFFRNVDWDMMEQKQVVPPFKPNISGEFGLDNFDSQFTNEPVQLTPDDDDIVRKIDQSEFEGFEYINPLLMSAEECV

[26] = molecular target: T5, Receptor-interacting serine/threonine-protein kinase 2; assay: Inhibition of TNFalpha-stimulated RIPK2 in human U937 cells assessed as residual activity at 10 uM in presence of ATP relative to control; type: cell-based
[27] = molecular target: T4, Epidermal growth factor receptor; conditions: at 150 nM
[28] = molecular target: Mitogen-activated protein kinase kinase kinase 7 (Homo sapiens) (UniProt O43318); assay: Inhibition of TNFalpha-stimulated TAK1 in human U937 cells assessed as residual activity at 10 uM in presence of ATP relative to control; type: cell-based
[29] = Selectivity ratio of GI50 for HUVEC to GI50 for human MDA-MB-231 cells
MDA-MB-231 [30] = assay: Potency index, ratio of gefitinib GI50 to compound GI50 for human MDA-MB-231 cells; type: functional
[31] = Selectivity ratio of GI50 for CHOK1 cells to GI50 for human MDA-MB-231 cells
[32] = Selectivity ratio of GI50 for CHOK1 cells to GI50 for human A549 cells
[33] = Selectivity ratio of GI50 for HUVEC to GI50 for human A549 cells

For `S=C(Nc1cccc(Cl)c1)Nc1ccc2ncnc(Nc3cccc(Br)c3)c2c1`, which GI50 (A549) is on record?
Its GI50 is 1600 nM.

And the inhibition [1]?
Its inhibition is “inactive”.

What about the inhibition (Homo sapiens [2]) of the same compound?
The inhibition was 97.4%.

And the inhibition [3]?
The inhibition was “inactive”.

And the inhibition [4]?
The inhibition was “inactive”.

And the IC50 [5]?
Its IC50 is 1200 nM.

What about the inhibition [6] of the same compound?
Its inhibition is 54%.

What about the inhibition [7] of the same compound?
The inhibition was “inactive”.

And the GI50 (MDA-MB-231 [8])?
Its GI50 is 2100 nM.

And the GI50 at 48 h (in vitro [9])?
Its GI50 at 48 h is 11500 nM.

What about the inhibition (Homo sapiens [10]) of the same compound?
Its inhibition is “Dose-dependent effect”.

What about the inhibition [11] of the same compound?
Its inhibition is “inactive”.

And the GI50 at 48 h (in vitro [12])?
The GI50 at 48 h was 25700 nM.

What about the inhibition [13] of the same compound?
The inhibition was “inactive”.

What about the IC50 (cells) of the same compound?
The IC50 was 1900 nM.

And the IC50 [14]?
Its IC50 is 2700 nM.

And the inhibition [15]?
The inhibition was “inactive”.

What about the inhibition [16] of the same compound?
Its inhibition is 78%.

What about the inhibition [17] of the same compound?
The inhibition was “inactive”.

What does the source list for `S=C(NCc1ccccc1)Nc1ccc2ncnc(Nc3cccc(Br)c3)c2c1`?
Activity [18]: 92%; inhibition (Homo sapiens [2]): 97%; Activity [19]: 117%; Activity [20]: 100%; IC50 [21]: 17.2 nM; IC50 [22]: > 10000 nM; Activity [23]: 78%; GI50 (MDA-MB-231 [8]): 9500 nM; Activity [24]: 92%; Activity [25]: 106%; Activity [26]: 54%; inhibition [27]: 86.1%; IC50 (cells): 4100 nM; Activity [28]: 106%

With `Fc1ccc(NC(=S)Nc2ccc3ncnc(Nc4cccc(Br)c4)c3c2)cc1Cl` as the compound, how does the RatioGI50 [29] read?
Its RatioGI50 is 49.3.

And the GI50 (A549)?
The GI50 was 1000 nM.

What about the inhibition [1] of the same compound?
Its inhibition is “inactive”.

And the RatioGI50 (MDA-MB-231 [30])?
The RatioGI50 was >35.

And the inhibition (Homo sapiens [2])?
Its inhibition is 100%.

What about the IC50 [21] of the same compound?
Its IC50 is 25.3 nM.

What about the inhibition [7] of the same compound?
Its inhibition is “inactive”.

What about the GI50 (MDA-MB-231 [8]) of the same compound?
The GI50 was 300 nM.

What about the GI50 at 48 h (in vitro [9]) of the same compound?
The GI50 at 48 h was 14800 nM.

What about the inhibition [11] of the same compound?
The inhibition was “inactive”.

And the GI50 at 48 h (in vitro [12])?
Its GI50 at 48 h is 52100 nM.

What about the RatioGI50 [31] of the same compound?
The RatioGI50 was 173.7.

And the RatioGI50 [32]?
Its RatioGI50 is 52.1.

And the RatioGI50 [33]?
Its RatioGI50 is 14.8.

And the inhibition [27]?
The inhibition was 74.1%.

And the IC50 (cells)?
The IC50 was 1000 nM.

What about the inhibition [15] of the same compound?
Its inhibition is “inactive”.

What about the inhibition [17] of the same compound?
The inhibition was “inactive”.
